Consider eight compounds from ChEMBL document CHEMBL2177098, “Synthesis and evaluation of novel ¹⁸F labeled 2-pyridinylbenzoxazole and 2-pyridinylbenzothiazole derivatives as ligands for positron emission tomography (PET) imaging of β-amyloid plaques” (J Med Chem, 2012).

Experiment [1] can be described thus: Displacement of [125I]-IMPY from amyloid beta (1 to 42) fibrils after 2 hrs by gamma-counting analysis. In short, it runs like this:
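Competition binding with aggregated Aβ1-42 fibrils and [125I]IMPY (60000−100000 cpm/100 μL) in 0.05% BSA (1 mL total); inhibitors 10⁻⁴−10^−8.5 M in ethanol. Incubated 37 °C for 2 h, then GF/B vacuum filtration with PBS (0.02 M, pH 7.4) washes and γ counting. Three repeats; IC50 converted to Ki by Cheng−Prusoff.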
For orientation: Loss of bound radioactivity is the signal in a displacement assay; it reports binding, not function.

For experiment [2], the species on record is Mus musculus. Briefly: Binding affinity to amyloid beta plaques in transgenic C57BL6 mouse cortex expressing APP Swedish mutant/PSEN1 at 370 KBq/100 ul after 1 hr by thioflavinS-staining method. The following applies: tested as the 18F-labelled form. The procedure, abridged: (§1)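 Paraffin brain sections from 12-month-old Tg mice (C57BL6, APPswe/PSEN1) and age-matched controls, deparaffinized through xylene and graded ethanol, then PBS (0.2 M, pH 7.4) 30 min. Incubated with 18F tracer (370 KBq per 100 μL) 1 h at room temperature, washed in 40% EtOH, rinsed in water, then phosphor plate exposure 2 h. The same sections were afterwards stained with 0.125% thioflavin S in 10% EtOH for 3 min and washed in 40% EtOH.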

The species entered for experiment [3] is Mus musculus. Kind of experiment: Binding affinity to amyloid beta plaques in transgenic C57BL6 mouse hippocampus expressing APP Swedish mutant/PSEN1 at 370 KBq/100 ul after 1 hr by autoradiographic analysis. Format: tissue-based. The following applies: tested as the 18F-labelled form. In short, it runs like this:
as §1

The species named for experiment [4] is Mus musculus. Kind of experiment: Binding affinity to amyloid beta plaques in transgenic C57BL6 mouse cortex expressing APP Swedish mutant/PSEN1 at 370 KBq/100 ul after 1 hr by autoradiographic analysis. The following applies: tested as the 18F-labelled form. In short, it runs like this:
as §1

For experiment [5], the species on record is Mus musculus. Kind of experiment: Binding affinity to amyloid beta plaques in transgenic C57BL6 mouse hippocampus expressing APP Swedish mutant/PSEN1 at 370 KBq/100 ul after 1 hr by thioflavinS-staining method. Format: tissue-based. The note with it: tested as the 18F-labelled form. The procedure, abridged: as §1

pKi: −log10 of the molar value. Calls of active or inactive are those of the source. No cut-off for these calls is given here.

In general, pKi refers to the negative decadic logarithm of the Ki, by convention in mol/L.

In turn, `CNc1ccc(-c2nc3cc(OCCOCCF)ccc3o2)cn1` showed a pKi in experiment [1] of 6.99.

In the case of `CN(C)c1ccc(-c2nc3cc(OCCOCCOCCF)ccc3o2)cn1`, the negative logarithm of the Ki (pKi) in experiment [1] was 8.00. Moreover, the result in the experiment filed under Mus musculus [2], in the experiment listed under Mus musculus [3], in the experiment listed under Mus musculus [4] and in the experiment filed under Mus musculus [5] was Active.

Turning to `CN(C)c1ccc(-c2nc3ccc(OCCOCCF)cc3s2)cn1`, in experiment [1], the pKi was 8.34.

For `CN(C)c1ccc(-c2nc3cc(OCCF)ccc3o2)cn1`, in experiment [1], the pKi was 8.57. For the same compound, the result in the experiment filed under Mus musculus [2], in the experiment filed under Mus musculus [3], in the experiment listed under Mus musculus [4] and in the experiment filed under Mus musculus [5] was Active.

In experiment [1], `CN(C)c1ccc(-c2nc3ccc(OCCOCCOCCF)cc3s2)cn1` gave a pKi of 8.24. The result in the experiment filed under Mus musculus [2], in the experiment listed under Mus musculus [3], in the experiment filed under Mus musculus [4] and in the experiment listed under Mus musculus [5] was Active.

The compound `CN(C)c1ccc(-c2nc3cc(OCCOCCF)ccc3o2)cn1` showed a pKi in experiment [1] of 8.14.

As for `CN(C)c1ccc(-c2nc3ccc(OCCF)cc3s2)cn1`, the pKi in experiment [1] was 8.57.

`CNc1ccc(-c2nc3ccc(OCCOCCF)cc3s2)cn1` had a pKi in experiment [1] of 7.53.
